ChEMBL document CHEMBL1147223, “Saponins from Cussonia bancoensis and their inhibitory effects on nitric oxide production” (J Nat Prod, 2003)

What was measured:
[1] = test system: RAW264.7; assay: Cytotoxicity against LPS-stimulated mouse RAW264.7 cells by Griess method; format: cell-based
[2] = test system: RAW264.7; assay: Inhibition of LPS-induced nitric oxide production in mouse RAW264.7 cells by Griess method; format: functional, cell-based
In short: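 RAW 264.7 murine macrophages were grown in DMEM with 10% FBS, penicillin and streptomycin at 37 °C under 5% CO2, then stimulated with LPS for 24 h. Nitrite in the medium was measured by Griess reaction (sulfanilamide/naphthylethylenediamine, 10 min at room temperature, A550) against a NaNO2 standard curve. IC50 is the concentration giving a 50% decrease in NO; values are the mean of four independent experiments.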

C[C@H]1[C@H](C)CC[C@]2(C(=O)O)CC[C@]3(C)C(=CC[C@@H]4[C@@]5(C)CC[C@H](O[C@@H]6OC[C@H](O)[C@H](O)[C@H]6O)[C@@](C)(CO)[C@@H]5CC[C@]43C)[C@H]12
IC50 [1]: 124 µM
IC50 [2]: 47.9 µM

C[C@H]1[C@H](C)CC[C@]2(C(=O)O)CC[C@]3(C)C(=CC[C@@H]4[C@@]5(C)CC[C@H](O[C@@H]6O[C@H](CO)[C@@H](O)[C@H](O)[C@H]6O)[C@@](C)(CO)[C@@H]5CC[C@]43C)[C@H]12
IC50 [1]: 126 µM
IC50 [2]: 22.1 µM

C[C@H]1[C@H](C)CC[C@]2(C(=O)O)CC[C@]3(C)C(=CC[C@@H]4[C@@]5(C)CC[C@H](O)C(C)(C)[C@@H]5CC[C@]43C)[C@H]12 [URSOLIC ACID]
IC50 [1]: 58.5 µM
IC50 [2]: 46.9 µM

CC(=N)NCCCC[C@H](N)C(=O)O [L-NIL]
IC50 [1]: > 200 µM
IC50 [2]: 18.6 µM

C[C@H]1[C@H](C)CC[C@]2(C(=O)O)CC[C@]3(C)C(=CC[C@@H]4[C@@]5(C)CC[C@H](O)[C@@](C)(CO)[C@@H]5CC[C@]43C)[C@H]12
IC50 [1]: 11 µM
IC50 [2]: 2.6 µM
